Measured values as given in ChEMBL document CHEMBL3297722, “Design, synthesis and docking studies of some novel (R)-2-(4'-chlorophenyl)-3-(4'-nitrophenyl)-1,2,3,5-tetrahydrobenzo[4,5] imidazo [1,2-c]pyrimidin-4-ol derivatives as antitubercular agents” (Eur J Med Chem, 2014).
≈ marks a conversion by molar mass, not a printed value.

Key:
[1] = tested on: Mycobacterium tuberculosis; test: Antitubercular activity against Mycobacterium tuberculosis H37Rv ATCC 27294 in GAST/Fe medium after 2 weeks by broth microdilution method; type: functional; conditions: H37Rv ATCC 27294, 336 h
Procedure, shortened: (§1)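 Two-fold serial dilutions from DMSO stocks added to medium; equal volume of H37Rv diluted to 10,000 cells/mL in the same medium. DMSO-only wells; isoniazid positive control. 37 °C; growth read by inverted enlarging mirror. Quadruplicate. MIC = lowest concentration completely inhibiting growth.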

[2] = tested on: Mycobacterium tuberculosis; test: Antitubercular activity against Mycobacterium tuberculosis H37Rv ATCC 27294 in 7H9/ADC/Tween medium after 2 weeks by broth microdilution method; type: functional; conditions: H37Rv ATCC 27294, 336 h; procedure, shortened: as §1
[3] = tested on: Mycobacterium tuberculosis; test: Antitubercular activity against Mycobacterium tuberculosis H37Rv ATCC 27294 in 7H9/ADC/Tween medium after 1 week by broth microdilution method; type: functional; conditions: H37Rv ATCC 27294, 168 h; procedure, shortened: as §1
[4] = tested on: Mycobacterium tuberculosis; test: Antitubercular activity against Mycobacterium tuberculosis H37Rv ATCC 27294 in GAST/Fe medium after 1 week by broth microdilution method; type: functional; conditions: H37Rv ATCC 27294, 168 h; procedure, shortened: as §1
[5] = Cytotoxicity against African green monkey Vero cells assessed as survival at 50 ug/ml after 48 hrs by Cell-Titre Blue assay; type: cell-based; conditions: chlorocebus sabaeus, read-out: Survival
Procedure, shortened: (§2)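 Vero cells in DMEM with 10% FBS, seeded at 20,000 cells/well and left to adhere overnight at 37 °C, 5% CO2. Medium then replaced with fresh medium containing compound, 48 h. Cell-Titer Blue added for a further 2 h; OD read at 560 nm. % survival = OD test/OD of DMSO-medium control ×100.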

[6] = Cytotoxicity against African green monkey Vero cells assessed as survival at 25 ug/ml after 48 hrs by Cell-Titre Blue assay; type: cell-based; conditions: chlorocebus sabaeus, read-out: Survival; procedure, shortened: as §2

| SMILES | MIC [1] | MIC [2] | MIC [3] | MIC [4] | viability at 48 h, 50 ug/ml [5] | viability at 48 h, 25 ug/ml [6] |
| --- | --- | --- | --- | --- | --- | --- |
| O=[N+]([O-])c1ccc([C@@H]2C(O)=C3Nc4ccccc4N3CN2c2ccc(Cl)cc2)cc1 | > 100 µg/mL | > 100 µg/mL | > 100 µg/mL | 100 µg/mL (≈ 238 µM) |  |  |
| OC1=C2Nc3ccccc3N2CN(c2ccc(Br)cc2)[C@@H]1c1ccc(O)cc1 | 75 µg/mL (≈ 172 µM) | > 100 µg/mL | ≥ 100 µg/mL | 75 µg/mL (≈ 172 µM) |  |  |
| Cc1ccc([C@@H]2C(O)=C3Nc4ccccc4N3CN2c2c(C)cccc2C)c(N)c1C | 75 µg/mL (≈ 182 µM) | > 100 µg/mL | 100 µg/mL (≈ 242 µM) | 37 µg/mL (≈ 89.7 µM) | 73% | 64% |
| O=[N+]([O-])c1ccc(N2CN3C(=C(O)[C@H]2c2ccccc2[N+](=O)[O-])Nc2ccccc23)cc1 | 37 µg/mL (≈ 85.8 µM) | 50 µg/mL (≈ 116 µM) | 37 µg/mL (≈ 85.8 µM) | 37 µg/mL (≈ 85.8 µM) | 61% | 53% |
| Cc1cccc(C)c1N1CN2C(=C(O)[C@H]1c1ccc(O)cc1)Nc1ccccc12 | 9.4 µg/mL (≈ 24.4 µM) | 19 µg/mL (≈ 49.3 µM) | 12.5 µg/mL (≈ 32.4 µM) | 6.25 µg/mL (≈ 16.2 µM) | 63% | 66% |
| OC1=C2Nc3ccccc3N2CN(c2c(Cl)cccc2Cl)[C@@H]1c1cccc(O)c1 | 9.4 µg/mL (≈ 22.1 µM) | 50 µg/mL (≈ 117 µM) | 37 µg/mL (≈ 86.8 µM) | 6.25 µg/mL (≈ 14.7 µM) | 61% | 63% |
| O=[N+]([O-])c1ccc(N2CN3C(=C(O)[C@H]2c2cccc([N+](=O)[O-])c2)Nc2ccccc23)cc1 | 4.7 µg/mL (≈ 10.9 µM) | 37 µg/mL (≈ 85.8 µM) | 25 µg/mL (≈ 57.9 µM) | 3.13 µg/mL (≈ 7.26 µM) | 69% | 66% |
| COc1ccc([C@@H]2C(O)=C3Nc4ccccc4N3CN2c2cc(Cl)cc(Cl)c2)cc1OC | > 100 µg/mL | > 100 µg/mL | > 100 µg/mL | 100 µg/mL (≈ 213 µM) |  |  |
| NNC(=O)c1ccncc1 [ISONIAZID] | 0.02 µg/mL (≈ 0.146 µM) | 0.02 µg/mL (≈ 0.146 µM) | 0.02 µg/mL (≈ 0.146 µM) | 0.02 µg/mL (≈ 0.146 µM) | 100% | 100% |
| COc1ccccc1[C@@H]1C(O)=C2Nc3ccccc3N2CN1c1c(C)cccc1C | 100 µg/mL (≈ 250 µM) | > 100 µg/mL | 50 µg/mL (≈ 125 µM) | 100 µg/mL (≈ 250 µM) |  |  |
| COc1ccc(N2CN3C(=C(O)[C@H]2c2cccc(Br)c2)Nc2ccccc23)cc1 | > 100 µg/mL | > 100 µg/mL | > 100 µg/mL | > 100 µg/mL |  |  |
| COc1ccc(N2CN3C(=C(O)[C@H]2c2cccc(-c4ccccn4)c2)Nc2ccccc23)cc1 | 19 µg/mL (≈ 42.4 µM) | > 100 µg/mL | ≥ 100 µg/mL | 12.5 µg/mL (≈ 27.9 µM) | 56% | 66% |
| OC1=C2Nc3ccccc3N2CN(c2cc(Cl)cc(Cl)c2)[C@@H]1c1ccc(Cl)cc1 | 50 µg/mL (≈ 112 µM) | ≥ 100 µg/mL | 100 µg/mL (≈ 225 µM) | 37 µg/mL (≈ 83.2 µM) | 69% | 63% |
| COc1ccccc1N1CN2C(=C(O)[C@H]1c1ccccc1O)Nc1ccccc12 | 25 µg/mL (≈ 64.5 µM) | 75 µg/mL (≈ 194 µM) | 50 µg/mL (≈ 129 µM) | 19 µg/mL (≈ 49 µM) | 69% | 63% |
| COc1ccc(O)c([C@@H]2C(O)=C3Nc4ccccc4N3CN2c2ccc(C(=O)O)cc2)c1 | > 100 µg/mL | > 100 µg/mL | > 100 µg/mL | > 100 µg/mL |  |  |
| COc1ccc([C@@H]2C(O)=C3Nc4ccccc4N3CN2c2ccc(OC)cc2)cc1 | 75 µg/mL (≈ 187 µM) | ≥ 100 µg/mL | 100 µg/mL (≈ 249 µM) | 50 µg/mL (≈ 125 µM) |  |  |
| COc1ccccc1[C@@H]1C(O)=C2Nc3ccccc3N2CN1c1cc(Cl)cc(Cl)c1 | 100 µg/mL (≈ 227 µM) | 100 µg/mL (≈ 227 µM) | 100 µg/mL (≈ 227 µM) | 50 µg/mL (≈ 114 µM) |  |  |
| OC1=C2Nc3ccccc3N2CN(c2cc(Cl)cc(Cl)c2)[C@@H]1c1ccccc1Cl | > 100 µg/mL | > 100 µg/mL | ≥ 100 µg/mL | > 100 µg/mL |  |  |
